Experimental findings from ChEMBL document CHEMBL1125276 (J Med Chem, 1991) are described below.

In general, IC50 refers to the concentration at which inhibition is half-maximal. A low value points to greater potency. By T/C is commonly meant the result in the treated group divided by that in the control group, in per cent.

One experiment has as its system L1210. The experiment is described as follows: Tested for the inhibition of L1210 cell proliferation. In kind it is functional, cell-based. The settings on record: Mus musculus. The method, boiled down: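 L1210 cells were grown in RPMI 1640 with 10% FCS, 2 mM L-glutamine and 10 mM HEPES (pH 7.4). Exponential-phase cells (10^5 cells/mL) were exposed for 24 h to 5 drug concentrations in triplicate, then pulsed 3 h with 0.5 µCi/mL [3H]thymidine. Cells were harvested onto filters and counted. IC50 is 50% inhibition of incorporation versus untreated cells, given as the mean of 2–5 independent experiments.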

Experiment [1] has as its system P388. The experiment is described as follows: Compound was tested for T/C range at optimal dose of 40.0 mg/kg for antitumor activity against P388 leukemia cells in mice. In kind it is functional, Mus musculus.
Experiment [2] relates to P388. The experiment is described as follows: Long-term survivors (LTS) for 60 days at optimal dose of 40.0 mg/kg for antitumor activity against P388 leukemia cells in 6 mice. In kind it is functional, Mus musculus.
Another experiment addresses Tubulin. The experiment is described as follows: The compound tested for the inhibition of tubulin polymerization. In kind it is functional. The method, boiled down:
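Tubulin was partially purified from dog brain by polymerization/depolymerization cycles and used at 0.5 mg/mL. Compounds were added in DMSO (10 µL per 500 µL reaction) at 10^-6 to 10^-9 M, with DMSO-only controls. Polymerization was followed by turbidity at 350 nm. Rates from two separate experiments were plotted against concentration, and IC50 was read graphically.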

For experiment [3], the system named is P388. The experiment is described as follows: Compound was tested for T/C range at optimal dose of 3.0 mg/kg for antitumor activity against P388 leukemia cells in mice. In kind it is functional, Mus musculus.
Experiment [4] has as its system P388. The experiment is described as follows: Long-term survivors (LTS) for 60 days at optimal dose of 3.0 mg/kg for antitumor activity against P388 leukemia cells in 6 mice. In kind it is functional, Mus musculus.
Experiment [5] concerns P388. The experiment is described as follows: Compound was tested for T/C range at optimal dose of 20.0 mg/kg for antitumor activity against P388 leukemia cells in mice. In kind it is functional, Mus musculus.
In experiment [6] the test system is P388. The experiment is described as follows: Long-term survivors (LTS) for 60 days at optimal dose of 20.0 mg/kg for antitumor activity against P388 leukemia cells in 5 mice. In kind it is functional, Mus musculus.
Experiment [7] relates to P388. The experiment is described as follows: Compound was tested for T/C range at optimal dose of 12.00 mg/kg for antitumor activity against P388 leukemia cells in mice. In kind it is functional, Mus musculus.
Experiment [8] deals with P388. The experiment is described as follows: Long-term survivors (LTS) for 60 days at optimal dose of 12.00 mg/kg for antitumor activity against P388 leukemia cells in 5 mice. In kind it is functional, Mus musculus.
The test system of experiment [9] is P388. The experiment is described as follows: Long-term survivors (LTS) for 60 days at optimal dose of 1.00 mg/kg for antitumor activity against P388 leukemia cells in 12 mice. In kind it is functional, Mus musculus.
The subject of experiment [10] is P388. The experiment is described as follows: Compound was tested for T/C range at optimal dose of 1.00 mg/kg for antitumor activity against P388 leukemia cells in mice; value ranges from 234-302. In kind it is functional, Mus musculus.

With `CCOP(=O)(OCC)[C@H](Cc1c[nH]c2ccccc12)NC(=O)[C@@]1(O)[C@H](O)[C@]2(CC)C=CCN3CC[C@@]4(c5cc([C@@]6(C(=O)OC)C[C@@H]7CN(CCc8c6[nH]c6ccccc86)C[C@](O)(CC)C7)c(OC)cc5N(C)[C@@H]14)[C@@H]32`, the 50% inhibitory concentration (IC50) is 0.0647 µM with L1210 and 0.1 µM on Tubulin. In the experiment on P388 [1], this compound registered a T/C of 188%. Moreover, the LTS with P388 [2] is listed as 0.

Take `CCOP(=O)(CNC(=O)[C@@]1(O)[C@H](O)[C@]2(CC)C=CCN3CC[C@@]4(c5cc([C@@]6(C(=O)OC)C[C@@H]7CN(CCc8c6[nH]c6ccccc86)C[C@](O)(CC)C7)c(OC)cc5N(C)[C@@H]14)[C@@H]32)OCC`: the results for the IC50 with L1210 and against Tubulin were 0.0178 µM and 0.3 µM, respectively. Further, in the experiment on P388 [3], the T/C was determined as 230%. In the experiment with P388 [4], this compound gave an LTS of 1.

`CCCCCC(NC(=O)[C@@]1(O)[C@H](O)[C@]2(CC)C=CCN3CC[C@@]4(c5cc([C@@]6(C(=O)OC)C[C@@H]7CN(CCc8c6[nH]c6ccccc86)C[C@](O)(CC)C7)c(OC)cc5N(C)[C@@H]14)[C@@H]32)P(=O)(OCC)OCC` (mixture of isomers): the results for the IC50 with L1210 and against Tubulin were 0.00397 µM and 0.02 µM, respectively. The compound also had a T/C in the experiment with P388 [3] of 203%. Further, the LTS in the experiment with P388 [4] came to 0.

In the experiment on L1210, `CCOP(=O)(OCC)[C@@H](Cc1ccccc1)NC(=O)[C@@]1(O)[C@H](O)[C@]2(CC)C=CCN3CC[C@@]4(c5cc([C@@]6(C(=O)OC)C[C@@H]7CN(CCc8c6[nH]c6ccccc86)C[C@](O)(CC)C7)c(OC)cc5N(C)[C@@H]14)[C@@H]32` came in with an IC50 of 0.0143 µM. Further, the T/C in the experiment with P388 [5] was determined as 261%. This compound also came in with an LTS with P388 [6] of 1.

For `CCOP(=O)(OCC)[C@H](NC(=O)[C@@]1(O)[C@H](O)[C@]2(CC)C=CCN3CC[C@@]4(c5cc([C@@]6(C(=O)OC)C[C@@H]7CN(CCc8c6[nH]c6ccccc86)C[C@](O)(CC)C7)c(OC)cc5N(C)[C@@H]14)[C@@H]32)C(C)C`, the IC50 in the experiment with L1210 was determined as 0.0109 µM; at Tubulin, 0.8 µM. Moreover, in the experiment on P388 [3], the T/C was 135%. In the experiment with P388 [4], this compound gave an LTS of 0.

In turn, `C=CC[C@@H](NC(=O)[C@@]1(O)[C@H](O)[C@]2(CC)C=CCN3CC[C@@]4(c5cc([C@@]6(C(=O)OC)C[C@@H]7CN(CCc8c6[nH]c6ccccc86)C[C@](O)(CC)C7)c(OC)cc5N(C)[C@@H]14)[C@@H]32)P(=O)(OCC)OCC` came in with an IC50 with L1210 of 0.0264 µM. In the experiment with P388 [7], this compound showed a T/C of 195%. In the experiment on P388 [8], this compound showed an LTS of 0.

For `CCOC(=O)CC(NC(=O)[C@@]1(O)[C@H](O)[C@]2(CC)C=CCN3CC[C@@]4(c5cc([C@@]6(C(=O)OC)C[C@@H]7CN(CCc8c6[nH]c6ccccc86)C[C@](O)(CC)C7)c(OC)cc5N(C)[C@@H]14)[C@@H]32)P(=O)(OCC)OCC` (mixture of isomers), the half-maximal inhibitory concentration (IC50) with L1210 came out at 0.00277 µM; at Tubulin it was 0.3 µM. The T/C in the experiment on P388 [3] is 122%. In the experiment on P388 [4], this compound had an LTS of 0.

For the compound `C=CCC(NC(=O)[C@@]1(O)[C@H](O)[C@]2(CC)C=CCN3CC[C@@]4(c5cc([C@@]6(C(=O)OC)C[C@@H]7CN(CCc8c6[nH]c6ccccc86)C[C@](O)(CC)C7)c(OC)cc5N(C)[C@@H]14)[C@@H]32)P(=O)(OCC)OCC` (some centres undefined), the figures for the IC50 in the experiment on L1210 and on Tubulin were 0.0037 µM and 0.3 µM, respectively. In the experiment with P388 [9], this compound showed an LTS of 2. The same compound had a T/C with P388 [10] of 234%.

For `CCOP(=O)(OCC)[C@@H](Cc1c[nH]c2ccccc12)NC(=O)[C@@]1(O)[C@H](O)[C@]2(CC)C=CCN3CC[C@@]4(c5cc([C@@]6(C(=O)OC)C[C@@H]7CN(CCc8c6[nH]c6ccccc86)C[C@](O)(CC)C7)c(OC)cc5N(C)[C@@H]14)[C@@H]32`, the figures for the 50% inhibitory concentration (IC50) in the experiment with L1210 and at Tubulin were 0.0367 µM and 0.1 µM, respectively. Also, the T/C in the experiment with P388 [1] is on record as 197%. Also, the LTS in the experiment on P388 [2] turned out to be 0.
